Reference: ChEMBL document CHEMBL4270555, “Synthesis and biological evaluation of magnolol derivatives as melatonergic receptor agonists with potential use in depression” (Eur J Med Chem, 2018)
Active and inactive are the calls of the source. No cut-off for these calls is given here.

Tests used:
[1] = Toxicity in po dosed Sprague-Dawley rat measured continuously for first 4 hrs followed by measured every hour for next 24 hrs and at 6 hrs intervals for following 48 hrs post dose; type: organism-based; details: in vivo
Outline: (§1)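 Followed OECD 425 in adult SD rats (180–220 g), three groups of six. Vehicle control received 0.5% CMC-Na orally; separate male and female groups received 2000 mg/kg orally. Endpoints observed: behaviour, breathing, cutaneous effects, sensory nervous system responses, gastrointestinal effects and deaths.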

[2] = Drug metabolism in Sprague-Dawley rat plasma assessed as (2S,3S,4S,5R,6S)-3,4,5-trihydroxy-6-(5-(1-hydroxyallyl)-5'-(1-hydroxypropyl)-2'-((2S,3R,4S,5S,6R)-3,4,5-trihydroxy-6-(hydroxymethyl)tetrahydro-2H-pyran-2-yloxy)biphenyl-2-yloxy)tetrahydro-2H-pyran-2-carboxylic acid formation at 100 mg/kg, po by UPLC-IT-TOF-MS analysis; type: ADME, organism-based; details: in vivo
Outline: (§2)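 Rats (n = 6) housed in metabolic cages received 100.0 mg/kg orally; controls received 0.5% CMC-Na. Plasma, urine and faeces were collected and analyzed by LC-IT-TOF-MS on a C18 column at 30 °C. Gradient 5–100% acetonitrile with 0.05% formic acid over 18 min at 0.2 mL/min; positive and negative ion MS/MS.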

[3] = Drug metabolism in Sprague-Dawley rat urine assessed as (2S,3R,4S,5S,6R)-2-(5,5'-diallyl-2'-methoxybiphenyl-2-yloxy)-6-(hydroxymethyl)tetrahydro-2H-pyran-3,4,5-triol formation at 100 mg/kg, po by UPLC-IT-TOF-MS analysis; type: ADME, organism-based; details: in vivo
Outline: (§3)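 Male/unspecified SD rats (n = 6) housed individually in metabolic cages, dosed orally at 100.0 mg/kg; controls given 0.5% CMC-Na orally. Plasma, urine and faeces collected. LC-IT-TOF-MS on C18 column at 30 °C, formic acid (0.05%) water/acetonitrile gradient 5–100% B over 18 min, 0.2 mL/min; positive and negative ion modes with automatic MS/MS.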

Mus musculus [4] = test: Antidepressant activity in po dosed Kunming mouse assessed as decrease in immobility time by tail suspension test; type: functional; details: read-out: MED
Outline: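 Male Kunming mice dosed orally at 10, 20 or 40 mg/kg, with fluoxetine and agomelatine 20 mg/kg as references. Mice were hung by the tail with tape about 1 cm from the tip, 50 cm above a box, for 6 min, isolated from sound and view. Immobility in the last 4 min was video-tracked; n = 10, mean ± SEM.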

Mus musculus [5] = test: Antidepressant activity in Kunming mouse assessed as decrease in immobility duration at 40 mg/kg, po by forced swim test relative to control; type: functional; design: scale not given: the % may be the effect or the level left
Outline: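 Male Kunming mice (18–20 g) given 10, 20 or 40 mg/kg orally; fluoxetine and agomelatine 20 mg/kg as references. Each mouse swam 6 min in a cylinder (25 × 15 cm) holding 10 cm of water at 25 ± 1 °C. Immobility over the last 4 min was scored by video tracking; n = 10, mean ± SEM versus vehicle.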

[6] = Drug metabolism in Sprague-Dawley rat plasma assessed as 5,5'-diallyl-2'-hydroxybiphenyl-2-yl hydrogen sulfate formation at 100 mg/kg, po by UPLC-IT-TOF-MS analysis; type: ADME, organism-based; details: in vivo; outline: as §3
[7] = Drug metabolism in Sprague-Dawley rat urine assessed as 5,5'-diallylbiphenyl-2,2'-diol formation at 100 mg/kg, po by UPLC-IT-TOF-MS analysis; type: ADME, organism-based; details: in vivo; outline: as §3
Rattus norvegicus [8] = test: Toxicity in Sprague-Dawley rat assessed as change in sensory nervous system responses at 2000 mg/kg, po measured continuously for first 4 hrs followed by measured every hour for next 24 hrs and at 6 hrs intervals for following 48 hrs post dose; type: organism-based; details: in vivo; outline: as §1
Rattus norvegicus [9] = test: Toxicity in Sprague-Dawley rat assessed as caustic injuries at 2000 mg/kg, po measured over 4 hrs; type: organism-based; details: in vivo
Outline: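 Following OECD 425, adult SD rats (180–220 g), six per group: vehicle (0.5% CMC-Na) controls, plus males and females given 2000 mg/kg orally. Watched continuously for 4 h for behaviour, breathing, cutaneous, sensory and gastrointestinal signs, then hourly to 24 h and every 6 h for the next 48 h.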

Mus musculus [10] = test: Increase in 5-hydroxyindole-3-acetic acid level in Kunming mouse hypothalamus at 40 mg/kg, po treated for 7 days by HPLC-ECD analysis; type: functional, organism-based
Outline: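 Male Kunming mice (18–20 g) given vehicle or 40 mg/kg for 7 days, then killed by cervical dislocation. Frontal cortex, hippocampus, striatum, hypothalamus and thalamus dissected on ice, homogenized in ice-cold 0.2 M perchloric acid with 0.1 mM EDTA, centrifuged 15,000 rpm, 20 min, 4 °C. Supernatant analysed by HPLC-ECD at +0.50 V; phosphate/octanesulfonate mobile phase pH 3.0 with 12% methanol. Levels in ng/g, mean ± SEM.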

Mus musculus [11] = test: Toxicity in Kunming mouse assessed as effect in spontaneous locomotor activity by measuring total number of line crosses at 10 to 40 mg/kg, po by open field test; type: organism-based; details: in vivo
Outline: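 Male Kunming mice, 18–20 g, group-housed at 22 ± 2 °C on 12 h light/dark, given oral doses of 10, 20 or 40 mg/kg before behavioural testing. Each animal placed in the centre of a black open-field box (24 × 24 × 40 cm) for 30 s adaptation, then explored freely for 6 min. Line crossings and distance recorded. Mean ± SEM, n = 10.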

[12] = Drug metabolism in Sprague-Dawley rat urine assessed as (2R,2'R,3S,3'S,4S,4'S,5R,5'R,6S,6'S)-6,6'-(5,5'-diallylbiphenyl-2,2'-diyl)bis(oxy)bis(2-(hydroxymethyl)tetrahydro-2H-pyran-3,4,5-triol) formation at 100 mg/kg, po by UPLC-IT-TOF-MS analysis; type: ADME, organism-based; details: in vivo; outline: as §3
Mus musculus [13] = test: Decrease in dopamine level in Kunming mouse hypothalamus at 40 mg/kg, po treated for 7 days by HPLC-ECD analysis; type: functional, organism-based
Outline: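 Male Kunming mice received vehicle or 40 mg/kg for 7 days, then were killed by cervical dislocation and the brain regions dissected on ice. Tissue was homogenized in ice-cold 0.2 M perchloric acid with 0.1 mM EDTA and centrifuged at 15,000 rpm, 20 min, 4 °C. Supernatant was analyzed by HPLC-ECD (+0.50 V; phosphate/octanesulfonate mobile phase, pH 3.0). Results in ng/g, mean ± SEM.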

[14] = Drug metabolism in Sprague-Dawley rat plasma assessed as 2S,3S,4S,5R,6S)-6-(5,5'-diallyl-2'-((2S,3R,4S,5S,6R)-3,4,5-trihydroxy-6-(hydroxymethyl)tetrahydro-2H-pyran-2-yloxy)biphenyl-2-yloxy)-3,4,5-trihydroxytetrahydro-2H-pyran-2-carboxylic acid formation at 100 mg/kg, po by UPLC-IT-TOF-MS analysis; type: ADME, organism-based; details: in vivo; outline: as §2
[15] = Drug metabolism in Sprague-Dawley rat feces assessed as 5-allyl-5'-(1-hydroxyallyl)-2'-((2S,3R,4S,5S,6R)-3,4,5-trihydroxy-6-(hydroxymethyl)tetrahydro-2H-pyran-2-yloxy)biphenyl-2-yl hydrogen sulfate formation at 100 mg/kg, po by UPLC-IT-TOF-MS analysis; type: ADME, organism-based; details: in vivo; outline: as §2
[16] = Drug metabolism in Sprague-Dawley rat urine assessed as (2S,3S,4S,5R,6S)-6-(5-acryloyl-2'-hydroxy-5'-(1-hydroxyallyl)biphenyl-2-yloxy)-3,4,5-trihydroxytetrahydro-2H-pyran-2-carboxylic acid formation at 100 mg/kg, po by UPLC-IT-TOF-MS analysis; type: ADME, organism-based; details: in vivo; outline: as §3
[17] = Drug metabolism in Sprague-Dawley rat plasma assessed as (2S,3S,4S,5R,6S)-6-(5'-allyl-5-(1-hydroxyallyl)-2'-((2S,3R,4S,5S,6R)-3,4,5-trihydroxy-6-(hydroxymethyl)tetrahydro-2H-pyran-2-yloxy)biphenyl-2-yloxy)-3,4,5-trihydroxytetrahydro-2H-pyran-2-carboxylic acid formation at 100 mg/kg, po by UPLC-IT-TOF-MS analysis; type: ADME, organism-based; details: in vivo; outline: as §2

C=CCc1ccc(O)c(-c2cc(CC=C)ccc2O[C@@H]2O[C@H](CO)[C@@H](O)[C@H](O)[C@H]2O)c1
LD50 at 76 h [1]: > 2000 mg/kg
Drug metabolism [2]: Metabolite_Notdetected
Drug metabolism [3]: Metabolite_Detected
minimal effective dose (Mus musculus [4]): 10 mg/kg
Activity (Mus musculus [5]): 37.66%
Drug metabolism [6]: Metabolite_Notdetected
Drug metabolism [7]: Metabolite_Detected
Activity (Rattus norvegicus [8]): Non-Toxic
Activity (Rattus norvegicus [9]): Non-Toxic
Activity (Mus musculus [10]): Active
Activity (Mus musculus [11]): Non-Toxic
Drug metabolism [12]: Metabolite_Detected
Activity (Mus musculus [13]): Active
Drug metabolism [14]: Metabolite_Notdetected
Drug metabolism [15]: Metabolite_Detected
Drug metabolism [16]: Metabolite_Detected
Drug metabolism [17]: Metabolite_Notdetected
